The values that follow come from ChEMBL document CHEMBL3244011, “(Aryloxy)[p-(aryloxy)phenyl]- and (aryloxy)[p-(arylthio)phenyl]acetic acids and esters as hypolipidemic agents” (1979).

Common to all, as to type: functional
Common to all, as to set-up: scale not given: the % may be the effect or the level left

Test [1] concerns Rattus norvegicus. Briefly: Hypolipidemic activity in COBBS-CD rat assessed as reduction in serum sterol level at 0.01% administered with chow diet after 5 days relative to control. Put shortly: (§1)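 Male COBBS-CD rats, four per treated group and eight per control group. The compound was mixed into ground rat chow at 0.1, 0.03 or 0.01% w/w (about 100, 30 and 10 mg/kg). Control chow received only the mixing solvent (methanol-chloroform 1:3 v/v). Food and water were ad libitum for 5 days, then rats were decapitated and blood collected. Serum sterols were measured by an automated method and expressed relative to controls; ± values are SD.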

Test [2] relates to Rattus norvegicus. Briefly: Hypolipidemic activity in COBBS-CD rat assessed as reduction in serum triglyceride level at 0.01% administered with chow diet after 5 days relative to control. Put shortly:
(§2)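 The compound was given in ground chow at 0.1, 0.03 or 0.01% w/w (about 100, 30 and 10 mg/kg) to male COBBS-CD rats (n=4; solvent-chow controls n=8) for 5 days ad libitum. Rats were killed by decapitation and blood collected. Serum triglycerides were assayed by an automated method and compared with controls; ± values are SD.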

Test [3] has as its system Rattus norvegicus. Briefly: Hypolipidemic activity in COBBS-CD rat assessed as reduction in serum triglyceride level at 0.03% administered with chow diet after 5 days relative to control. The essentials:
as §2

Test [4] concerns Rattus norvegicus. Kind of test: Hypolipidemic activity in COBBS-CD rat assessed as reduction in serum sterol level at 0.03% administered with chow diet after 5 days relative to control. Put shortly: as §1
Test [5] relates to Rattus norvegicus. Briefly: Hypolipidemic activity in COBBS-CD rat assessed as reduction in serum triglyceride level at 0.1% administered with chow diet after 5 days relative to control. The essentials: as §2
The test system of test [6] is Rattus norvegicus. Kind of test: Hypolipidemic activity in COBBS-CD rat assessed as reduction in serum sterol level at 0.1% administered with chow diet after 5 days relative to control. Put shortly:
as §1

Each structure is given as a SMILES string.

Regarding `COC(=O)C(Oc1ccc(C(C)(C)C)cc1)c1ccc(Oc2ccc(Cl)cc2)cc1` (configuration not stated), the Activity in the test on Rattus norvegicus [1] came out at 27%; in the test with Rattus norvegicus [2], 41%; in the test on Rattus norvegicus [3], 53%; with Rattus norvegicus [4], 20%; in the test on Rattus norvegicus [5], 57%; in the test with Rattus norvegicus [6], 20%.
For `COC(=O)C(Oc1cccc(C(F)(F)F)c1)c1ccc(Oc2ccc(Cl)cc2)cc1` (configuration not stated), the Activity in the test on Rattus norvegicus [1] is -6%; with Rattus norvegicus [2] it was 18%; in the test on Rattus norvegicus [3] it was 47%; in the test on Rattus norvegicus [4] it was 16%; with Rattus norvegicus [5], 61%; in the test with Rattus norvegicus [6], 28%.
With `COC(=O)C(Oc1cc(Cl)c(Cl)c(Cl)c1)c1ccc(Oc2ccc(Cl)cc2)cc1` (configuration not stated), the Activity is given as 3% in the test on Rattus norvegicus [1]; 15% with Rattus norvegicus [2]; 46% in the test on Rattus norvegicus [3]; -2% with Rattus norvegicus [4]; 55% in the test on Rattus norvegicus [5]; 30% in the test with Rattus norvegicus [6].
`COC(=O)C(Oc1cc(C)c(Cl)c(C)c1)c1ccc(Oc2ccc(Cl)cc2)cc1` (configuration not stated): the Activity with Rattus norvegicus [1] turned out to be 0%; with Rattus norvegicus [2], 33%; with Rattus norvegicus [3], 49%; in the test with Rattus norvegicus [4], 22%; in the test on Rattus norvegicus [5] it was 66%; in the test on Rattus norvegicus [6], 21%.
Take `COC(=O)C(Oc1ccc(C)c(C)c1)c1ccc(Oc2ccc(Cl)cc2)cc1` (configuration not stated): the Activity with Rattus norvegicus [1] was 18%; in the test with Rattus norvegicus [2] it was 23%; in the test with Rattus norvegicus [3], 45%; in the test on Rattus norvegicus [4] it was 28%; in the test with Rattus norvegicus [5] it was 63%; in the test on Rattus norvegicus [6], 46%.
For the compound `COC(=O)C(Oc1cccc2c1CCCC2)c1ccc(Oc2ccc(Cl)cc2)cc1` (configuration not stated), the Activity in the test on Rattus norvegicus [1] is listed as 1%; with Rattus norvegicus [2] it was -34%; in the test with Rattus norvegicus [3] it was -1%; with Rattus norvegicus [4], 14%; with Rattus norvegicus [5], 41%; with Rattus norvegicus [6], 23%.
With `COC(=O)C(Oc1ccc(C(F)(F)F)cc1)c1ccc(Oc2ccc(Cl)cc2)cc1` (configuration not stated), the Activity in the test on Rattus norvegicus [1] was found to be 24%; in the test with Rattus norvegicus [2], 60%; with Rattus norvegicus [3] it was 51%; in the test with Rattus norvegicus [4], 28%; with Rattus norvegicus [5], 53%; with Rattus norvegicus [6] it was 20%.
In the case of `COC(=O)C(Oc1ccc2c(c1)CCCC2)c1ccc(Oc2ccc(Cl)cc2)cc1` (configuration not stated), the Activity was determined as 24% in the test on Rattus norvegicus [1]; 8% in the test with Rattus norvegicus [2]; 35% in the test on Rattus norvegicus [3]; 26% in the test on Rattus norvegicus [4]; 47% in the test on Rattus norvegicus [5]; 42% with Rattus norvegicus [6].
Turning to `O=C(O)C(Oc1ccc(Cl)cc1)c1ccc(Oc2ccc(Cl)cc2)cc1` (configuration not stated), the Activity stood at 12% with Rattus norvegicus [1]; 34% in the test on Rattus norvegicus [2]; 50% in the test with Rattus norvegicus [3]; 23% with Rattus norvegicus [4]; 60% in the test on Rattus norvegicus [5]; 31% in the test with Rattus norvegicus [6].
Take `CCOC(=O)C(Oc1ccc(Cl)cc1)c1ccc(Oc2ccc(Cl)cc2)cc1` (configuration not stated): the Activity in the test with Rattus norvegicus [1] stood at 18%; with Rattus norvegicus [2] it was 40%; with Rattus norvegicus [3], 51%; in the test with Rattus norvegicus [4], 25%; in the test on Rattus norvegicus [5], 60%; with Rattus norvegicus [6], 25%.
As for `COC(=O)C(Oc1ccc(F)cc1)c1ccc(Oc2cccc(C(F)(F)F)c2)cc1` (configuration not stated), the Activity in the test with Rattus norvegicus [1] is on record as 4%; in the test with Rattus norvegicus [2] it was 45%; in the test with Rattus norvegicus [3], 27%; with Rattus norvegicus [4], 6%; in the test with Rattus norvegicus [5], 48%; in the test with Rattus norvegicus [6], 32%.
On to `COC(=O)C(Oc1cccc(C(F)(F)F)c1)c1ccc(Oc2ccc(C(C)(C)C)cc2)cc1` (configuration not stated), for which the Activity in the test with Rattus norvegicus [1] is given as -5%; in the test with Rattus norvegicus [2] it was -12%; with Rattus norvegicus [3] it was -18%; in the test on Rattus norvegicus [4] it was -4%; with Rattus norvegicus [5], 19%; in the test with Rattus norvegicus [6], 13%.
